In ChEMBL document CHEMBL1137162, “The development of novel inhibitors of tumor necrosis factor-alpha (TNF-alpha) production based on substituted [5,5]-bicyclic pyrazolones” (Bioorg Med Chem Lett, 2004):

These molecules were tested on Rattus norvegicus (assay: Percent reduction in joint damage as compared to the control at 25 mg/Kg).
Assay type: functional
How it was run: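 Rat iodoacetate osteoarthritis model; groups of 15 animals dosed orally BID (~every 12 h) for 7 days at 25 mg/kg or vehicle (2.5 mL/kg). Sacrifice on day 22; left joint disarticulated, fixed in 10% formalin 24–48 h, tibial cartilage surface imaged by image analysis. Joint damage expressed as % reduction versus vehicle; significance at P < 0.05.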

Compound | Reduction [%]
C[C@H](Nc1nccc(-c2c(-c3ccc(F)cc3)c(=O)n3n2CC2(C3)OCCO2)n1)C(C)(C)O | 18
C[C@H](Nc1nccc(-c2c(-c3ccc(F)cc3)c(=O)n3n2CC2(C3)OCCO2)n1)c1ccccc1 | 27
COC[C@H](C)Nc1nccc(-c2c(-c3ccc(F)cc3)c(=O)n3n2CC2(C3)OCCO2)n1 | 17
COCC(C)Nc1nccc(-c2c(-c3ccc(F)cc3)c(=O)n3n2CC(OC)C3)n1 (racemic) | 28

These molecules were tested on THP-1 (assay: inhibitory potency against human Tumor necrosis factor, alpha production in THP-1cells).
Assay type: functional, cell-based
How it was run: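 Human monocytic THP-1 cells (2.0 × 10^5/well), duplicate cultures, preincubated 15 min with or without inhibitor over a concentration range, then stimulated with LPS (2 μg/mL). TNF-α released measured by ELISA 4 h after stimulation; cell viability after the 4 h incubation checked by MTS assay.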

Compound | IC50 [nM]
Nc1ccccc1CNc1nccc(-c2c(-c3ccc(F)cc3)c(=O)n3n2CC2(C3)OCCO2)n1 | 101
O=c1c(-c2ccc(F)cc2)c(-c2ccnc(NCc3ccccc3)n2)n2n1CC1(C2)OCCCO1 | 31
O=c1c(-c2ccc(F)cc2)c(-c2ccnc(NCc3cccc(F)c3)n2)n2n1CC1(C2)OCCO1 | 13
C[C@H](Nc1nccc(-c2c(-c3ccc(F)cc3)c(=O)n3n2CC2(C3)OCCO2)n1)C(C)(C)O | 9
O=c1c(-c2ccc(F)cc2)c(-c2ccnc(NCc3ccc(F)cc3)n2)n2n1CC1(C2)OCCO1 | 290
O=c1c(-c2ccc(F)cc2)c(-c2ccnc(Oc3ccccc3)n2)n2n1CC(N1CCCC1)C2 (stereo not drawn) | 327
O=c1c(-c2ccc(F)cc2)c(-c2ccnc(NCc3cccnc3)n2)n2n1CC1(C2)OCCO1 | 427
O=c1c(-c2ccc(F)cc2)c(-c2ccnc(NCc3ccc(F)cc3)n2)n2n1CC1(C2)OCCCO1 | 630
O=c1c(-c2ccc(F)cc2)c(-c2ccnc(NCc3ccc(C(F)(F)F)cc3)n2)n2n1CC1(C2)OCCO1 | 1000
O=c1c(-c2ccc(F)cc2)c(-c2ccnc(Oc3ccccc3)n2)n2n1CC1(C2)OCCCO1 | 69
Nc1ccc(CNc2nccc(-c3c(-c4ccc(F)cc4)c(=O)n4n3CC3(C4)OCCO3)n2)cc1 | 161
O=c1c(-c2ccc(F)cc2)c(-c2ccnc(Oc3ccccc3)n2)n2n1CC(N1CCNCC1)C2 (stereo not drawn) | 500
COC[C@H](C)Nc1nccc(-c2c(-c3ccc(F)cc3)c(=O)n3n2CC2(C3)OCCCO2)n1 | 36
O=c1c(-c2ccc(F)cc2)c(-c2ccnc(NCc3ccccc3C(F)(F)F)n2)n2n1CC1(C2)OCCO1 | 17
O=c1c(-c2ccc(F)cc2)c(-c2ccnc(NCc3ccncc3)n2)n2n1CC1(C2)OCCO1 | 1000
C[C@H](Nc1nccc(-c2c(-c3ccc(F)cc3)c(=O)n3n2CC2(C3)OCCO2)n1)c1ccccc1 | 2
O=c1c(-c2ccc(F)cc2)c(-c2ccnc(Oc3ccccc3)n2)n2n1CC(N1CCOCC1)C2 (stereo not drawn) | 313

Compound | IC50 [nM]
COC[C@H](C)Nc1nccc(-c2c(-c3ccc(F)cc3)c(=O)n3n2CC2(C3)OCCO2)n1 | 36
COCC(C)Nc1nccc(-c2c(-c3ccc(F)cc3)c(=O)n3n2CC(OC)C3)n1 (racemic) | 15
O=c1c(-c2ccc(F)cc2)c(-c2ccnc(NCc3ccccc3F)n2)n2n1CC1(C2)OCCO1 | 8
O=c1c(-c2ccc(F)cc2)c(-c2ccnc(NCc3cccc(C(F)(F)F)c3)n2)n2n1CC1(C2)OCCO1 | 197
Cc1ccccc1CNc1nccc(-c2c(-c3ccc(F)cc3)c(=O)n3n2CC2(C3)OCCO2)n1 | 19
C[C@@H](Nc1nccc(-c2c(-c3ccc(F)cc3)c(=O)n3n2CC(O)C3)n1)c1ccccc1 (stereo partly drawn) | 5
O=c1c(-c2ccc(F)cc2)c(-c2ccnc(NCc3ccccn3)n2)n2n1CC1(C2)OCCO1 | 148
COCC(C)Nc1nccc(-c2c(-c3ccc(F)cc3)c(=O)n3n2CC(OC)C3)n1 (single isomer, unassigned) | 20
O=c1c(-c2ccc(F)cc2)c(-c2ccnc(NCc3ccccc3)n2)n2n1CC1(C2)OCCO1 | 11
COC(=O)OC1Cn2c(-c3ccnc(Oc4ccccc4)n3)c(-c3ccc(F)cc3)c(=O)n2C1 (stereo not drawn) | 181
Cc1ccc(CNc2nccc(-c3c(-c4ccc(F)cc4)c(=O)n4n3CC3(C4)OCCO3)n2)cc1 | 293
Cc1cccc(CNc2nccc(-c3c(-c4ccc(F)cc4)c(=O)n4n3CC3(C4)OCCO3)n2)c1 | 40
COC[C@H](C)Nc1nccc(-c2c(-c3ccc(F)cc3)c(=O)n3n2CC(OC)C3)n1 (stereo partly drawn) | 13
O=c1c(-c2ccc(F)cc2)c(-c2ccnc(Oc3ccccc3)n2)n2n1CC1(C2)OCCO1 | 38
C[C@H](Nc1nccc(-c2c(-c3ccc(F)cc3)c(=O)n3n2CC2(C3)OCCCO2)n1)c1ccccc1 | 12
CN(C)C1Cn2c(-c3ccnc(Oc4ccccc4)n3)c(-c3ccc(F)cc3)c(=O)n2C1 (stereo not drawn) | 177
O=c1c(-c2ccc(F)cc2)c(-c2ccnc(Oc3ccccc3)n2)n2n1CC(N1CCCCC1)C2 (stereo not drawn) | 297
